Compound activity (PubChem BioAssay)
Only some compounds are listed: those with a hit (about 2.9% of all), similar ones and a draw of the others.
MEKK3 PB1 HTS = modulators of MEKK3-MEK5 PB1 binding, primary screen, biochemical, wildtype MEKK3, multiplex bead flow cytometry, Alexa488-MEK5. Mitogen-activated protein kinase kinase kinase 3 (Homo sapiens), Q99759. bead-based flow cytometry, Alexa488-MEK5 binding to MEKK3; actives lie on both sides; 0 = blocked by unlabeled MEK5, 100 = vehicle. hit rate 1.4% among 290,000. binding response (% of control), % at 10 µM. AID 1529, 2009;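 active = binding response more than 3 SD above or below the average of its plate-row segment, actives on both sides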;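 also: Alexa488 bead fluorescence after subtracting the streptavidin-only scavenger bead signal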
Target sequence (Q99759 whole entry, looked up): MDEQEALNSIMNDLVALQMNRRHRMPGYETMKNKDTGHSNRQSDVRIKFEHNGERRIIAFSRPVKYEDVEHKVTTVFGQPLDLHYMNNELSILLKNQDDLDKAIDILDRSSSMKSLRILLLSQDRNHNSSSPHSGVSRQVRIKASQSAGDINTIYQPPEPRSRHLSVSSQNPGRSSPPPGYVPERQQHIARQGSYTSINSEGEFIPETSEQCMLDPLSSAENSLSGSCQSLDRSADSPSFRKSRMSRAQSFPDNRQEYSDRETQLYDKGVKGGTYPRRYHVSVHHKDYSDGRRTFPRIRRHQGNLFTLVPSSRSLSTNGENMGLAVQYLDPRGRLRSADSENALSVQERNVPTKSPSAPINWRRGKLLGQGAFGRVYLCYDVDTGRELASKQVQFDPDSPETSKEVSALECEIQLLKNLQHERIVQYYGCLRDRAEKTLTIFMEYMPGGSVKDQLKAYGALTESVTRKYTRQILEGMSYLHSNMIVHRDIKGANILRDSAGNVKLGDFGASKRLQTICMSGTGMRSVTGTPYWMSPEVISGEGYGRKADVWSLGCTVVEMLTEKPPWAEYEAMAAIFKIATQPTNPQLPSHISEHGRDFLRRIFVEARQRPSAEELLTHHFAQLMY
MEKK2mut PB1 HTS = MEK5 binding signal on mutant MEKK2 PB1, primary screen, biochemical, multiplex bead flow cytometry, Alexa488-MEK5; percent response, % at 10 µM; AID 1530, 2009; Alexa488-MEK5 binding to MEKK2 mutant; hit rate 0.35% among 290,000; in the data active = percent response above about 24%, passing the limit was not always enough
Dynein transport = inhibitors of GR-EGFP nuclear translocation, primary screen, dynein cargo transport inhibitor project, imaging, high-content, 3617.4 mouse cells; z-score, hits read low; test concentration mostly 20 µM; stimulated with dexamethasone, 1 µM; hits give low values; AID 1381, 2008; hit rate 0.47% among 220,000;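 active = plate z-score of nuclear minus cytoplasmic receptor signal below a set negative limit, without overly bright fluorescence or cell loss, cut at about -3.5 in these data, passing the limit was not always enough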;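 also: z-score of nuclear minus cytoplasmic ring GR-EGFP intensity difference per well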
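Also added – dexamethasone, 1.0 µM final · Buffer or medium – tet-free, stripped-serum medium · Schedule – induction 48 h, compound 1 h, agonist 30 min · Detection – formaldehyde fixation, Hoechst nuclear stain, 10x automated fluorescence imaging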
Beta2AR agonist = beta2AR agonists driving receptor internalization, primary screen, cell-based, FAP fluorogen, flow cytometry; response, % (test concentration not listed); hit rate 0.43% among 340,000; Beta-2 adrenergic receptor (Homo sapiens), P07550; Am2.2-beta2AR cells;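 active = response above a set limit, near 3 SD of response in nonfluorescent compounds, cut at about 42% in these data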
MEKK2 WT-MEK5 = modulators of MEK5 binding to wildtype MEKK2, primary screen, biochemical, multiplex bead flow cytometry, Alexa488-MEK5. Alexa488-MEK5 binding to MEKK2 WT; actives lie on both sides. Mitogen-activated protein kinase kinase kinase 2 (Homo sapiens), Q9Y2U5. hit rate 1.1% among 290,000. AID 1531, 2009. binding response (% of control), % at 10 µM; in the data active = binding response below about 67% or above about 130%
ATG4B inh = ATG4B protease inhibitors, primary screen, biochemical, fluorescence, uHTS; Cysteine protease ATG4B (Homo sapiens), Q9Y4P1; ATG4B cleavage of LC3-PLA2, NBD-HPC fluorescence, 1 h; inhibition, % at 8.33 µM; hit rate 0.51% among 340,000; in the data active = inhibition above about 40%
Beta2AR ag CP1 = beta2AR agonists via receptor internalization, confirmation, cell-based, FAP fluorogen, flow cytometry, single point, cherry pick 1; hit rate 25% among 1,100; percent response (surface receptor), % at 10 µM; Am2.2-beta2AR cells, FAP surface receptor; hits give low values; AID 540358, 2011; shares compounds with Beta2AR agonist;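 active = surface receptor percent response at or below 58%, roughly 3 SD from nonfluorescent compounds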
B2AR FAP counter = fluorescence artifact in beta-2AR agonist FAP counterscreen; Am2.2 cells, FAP fluorogen flow cytometry; hits give low values; AID 588765; calls only at 10 µM; shares compounds with Beta2AR agonist; 1,100 tested, under 10 active;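 active = percent response below a set limit in fluorescence channel 1 and below 50% in channel 8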
Numbers stand for hits; – = inactive; · = not tested or not shown.

SMILES	MEKK3 PB1 HTS	MEKK2mut PB1 HTS	Dynein transport	Beta2AR agonist	MEKK2 WT-MEK5	ATG4B inh	Beta2AR ag CP1	B2AR FAP counter
CCOC(=O)c1c(NC(=O)COc2ccccc2OCC)sc2c1CC(C)(C)NC2(C)C	·	·	·	61.6	·	–	–	–
O=C1CCC(=O)N1c1nc2nc(-c3ccccc3)cc(=O)n2[nH]1	–	–	–	42.8	–	–	–	–
COc1cccc(CNc2nc(-c3cccnc3)nc3ccccc23)c1	–	–	–	–	–	–	–	–
COc1cc(/C=C/C(=O)NCC2CCCCC2)cc(OC)c1OC	–	–	·	–	–	–	·	·
CN(C)CCNc1ncnc2c1sc1nc(N3CCCC3)c3c(c12)CC(C)(C)OC3	–	–	–	72	–	–	35	–
Cc1cccc(S(=O)(=O)Nc2ccc(-c3cn4ccccc4n3)cc2)c1	–	–	–	79	–	–	–	–
COc1ccc(CN2CCC(Oc3ccc(C(=O)N4CCCCC4)cc3)CC2)cc1C	–	–	·	–	–	–	–	–
O=C(CCn1c(=O)oc2ccc(Cl)cc21)NCCCN1CCOCC1	–	–	·	50	–	–	–	–
COc1ccc(NC(=O)Cn2nnc(-c3ccccc3NC(=O)C3CC3)n2)cc1	–	–	–	–	–	–	–	–
COc1cccc(-c2ccc(NC(=O)C3CCCN(Cc4ccccn4)C3)cc2)c1 (stereo not drawn)	·	·	·	·	·	·	–	–
COc1cccc(NS(=O)(=O)c2ccc3c(c2)CCCN3C(C)=O)c1	–	–	–	46.6	–	–	–	–
O=C(CCS(=O)(=O)c1ccccc1)N(CCCN1CCOCC1)c1nc2c(F)cccc2s1	·	·	·	111	·	–	–	–
CCCn1c(N)c(C(=O)CSc2nc(C3CC3)n(-c3ccccc3)n2)c(=O)[nH]c1=O	·	·	·	–	·	–	·	·
CN(CCCN1CCOCC1)Cc1cn(C)nc1-c1ccccc1F	–	–	–	–	–	–	–	–
CC(C)CNc1ncnc2c1sc1nc(N3CCOCC3)c3c(c12)CC(C)(C)OC3	–	–	–	–	–	–	–	–
CC(=O)Nc1ccc(C(=O)CCl)cc1	·	·	·	–	·	–	·	·
COc1ccc(S(=O)(=O)N2CCCCC2)cc1NC(=O)CN(Cc1ccco1)Cc1ccco1	·	·	·	–	·	–	·	·
O=C(Nc1ncc2c(n1)CC(c1cccc(Cl)c1)CC2=O)c1ccco1 (stereo not drawn)	–	–	·	43	–	–	–	–
CCOc1ccc(NC(=O)CNC(=O)c2nn(-c3ccc(OC)c(OC)c3)c(=O)c3ccccc23)cc1	–	–	·	54	–	–	–	–
Cc1ccc(SCC(=O)NC(=O)NCc2ccccc2)c(C)c1	–	–	–	–	–	–	·	·
CC(C)(C)c1cc(C(c2cccnc2)N2CCN(CCO)CC2)cc(C(C)(C)C)c1O (stereo not drawn)	–	–	–	62	–	–	57	–
Cc1cccc2nc(COc3ccc4ccccc4c3Br)cn12	–	–	–	98	–	–	26	–
CCOC(=O)C1(C(=O)OCC)CCN(S(=O)(=O)c2ccccc2)CC1	·	·	·	–	·	–	·	·
COc1cccc(CN2CCC(Oc3ccc(C(=O)N4CCCCC4)cc3)CC2)c1	–	–	·	–	–	–	–	–
CCOC(=O)C1=NOC(CNc2ncc(C(F)(F)F)cc2Cl)C1 (stereo not drawn)	–	–	–	–	–	–	·	·
CC1C/C(=N\NC(N)=S)c2cc(Cl)ccc2S1 (stereo not drawn)	–	–	–	–	–	–	–	–
